# Measurements from paper PMC7188312 (Nature, 2019).
# What was measured:
# [1] = tested on: E. coli; details: cited from earlier work
# [2] = tested on: K. pneumoniae; details: cited from earlier work
# [3] = tested on: Bacteroides xylanisolvens KLE 2253; experiment: MIC, microbroth dilution, anaerobic; type: cell-based; details: KLE2253
# [4] = tested on: Stenotrophomonas maltophilia KLE 11416; experiment: MIC, microbroth dilution, anaerobic; type: cell-based; details: KLE11416
# [5] = tested on: Klebsiella pneumoniae ATCC 700603; experiment: MIC, microbroth dilution; type: cell-based
# [6] = Cytotoxicity, microplate Alamar Blue assay; type: cell-based; details: human
# Method in brief: (§1)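 FaDu, HepG2 and HEK293-RFP cells were grown in Eagle's MEM with 10% FBS at 37°C, 5% CO2. Cells were seeded in exponential growth, and after 24 h the medium was replaced with fresh medium holding 2-fold serial dilutions of test compound made in water. After 72 h, resazurin was added to a final 0.15 mM. […] was read 3 h later. Biological replicates.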
# [7] = tested on: Acinetobacter baumannii ATCC 17978; experiment: MIC, microbroth dilution; type: cell-based; details: ATCC17978
# [8] = tested on: Enterobacter cloacae ATCC 13047; experiment: MIC, microbroth dilution, anaerobic; type: cell-based; details: ATCC13047
# [9] = tested on: E. coli clinical isolates; experiment: microbe, parasite or virus in culture; type: cell-based; details: Escherichia coli, E. coli ESBL JMI 1043856
# [10] = tested on: Mycobacterium tuberculosis mc^26020; experiment: MIC, resazurin; type: cell-based
# [11] = tested on: Bacteroides fragilis ATCC 25285; experiment: MIC, microbroth dilution, anaerobic; type: cell-based; details: ATCC25285
# [12] = tested on: E. coli AR350 (mcr-1); experiment: MIC, microbroth dilution; type: cell-based; details: Escherichia coli
# [13] = Cytotoxicity, microplate Alamar Blue assay; type: cell-based; details: human, FaDu pharynx squamous cell carcinoma cells (ATCC HTB-43)
# Method in brief: as §1
# [14] = tested on: Haemophilus parainfluenzae KLE 2367; experiment: MIC, microbroth dilution, anaerobic; type: cell-based; details: KLE2367
# [15] = Cytotoxicity, microplate Alamar Blue assay; type: cell-based; details: human, HepG2 liver hepatocellular carcinoma cells (ATCC HB-8065)
# Method in brief: as §1
# [16] = tested on: Bacteroides caccae KLE 2423; experiment: MIC, microbroth dilution, anaerobic; type: cell-based; details: KLE2423
# [17] = tested on: K. pneumoniae clinical isolates; experiment: microbe, parasite or virus in culture; type: cell-based; details: Klebsiella pneumoniae, K. pneumoniae ESBL JMI 1052654
# [18] = tested on: Pseudomonas aeruginosa PAO1; experiment: MIC, microbroth dilution; type: cell-based
# [19] = tested on: Faecalibacterium prausnitzii KLE 2243; experiment: MIC, microbroth dilution, anaerobic; type: cell-based; details: KLE2243
# [20] = tested on: Proteus mirabilis KLE 2600; experiment: MIC, microbroth dilution, anaerobic; type: cell-based; details: KLE2600
# [21] = tested on: P. aeruginosa pmrB 523C>T; experiment: MIC, microbroth dilution; type: cell-based; details: Pseudomonas aeruginosa
# [22] = tested on: Salmonella Typhimurium LT2 ATCC 19585; experiment: MIC, microbroth dilution, anaerobic; type: cell-based; details: Salmonella enterica, ATCC19585|TYPHIMURIUM
# [23] = molecular target: BAM complex, wild type (Escherichia coli, UniProt P0A940); experiment: BAM folding assay; type: biochemical, E. coli; details: WT BAM-nanodiscs, increasing concentrations
# [24] = molecular target: WT BAM (BamA of BAM) (Escherichia coli, UniProt P0A940); experiment: Isothermal Titration Calorimetry; type: binding, E. coli; details: same concentration range as darobactin
# Method in brief: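 BAM was expressed with 0.5 mM IPTG for 3 h, extracted from membranes in DDM and Ni-NTA purified. ITC ran at 25°C in duplicate: 20 μM BAM in 1xPBS with 0.05% DDM in the cell, 200 μM ligand in the syringe, 20 injections 300 s apart, stirring at 300 rpm. Ligand-into-buffer heats were measured as a control. Data were fitted to an independent binding model.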
# [25] = molecular target: BAM complex (BamABCDE), wild type (E. coli) (UniProt P0A940); experiment: ITC
# [26] = tested on: E. coli MG1655; experiment: LPS binding assay; type: cell-based; details: LPS from E. coli O55:B5, 0.5–100 μg ml^−1
# Method in brief: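 Microbroth dilution: E. coli MG1655 at OD600 0.001 in cation-adjusted MHIIB was added to wells holding purified E. coli O55:B5 LPS (0.5–100 μg ml−1) plus serially diluted test compound or polymyxin B. Plates were incubated overnight at 37°C. The growth-inhibiting concentration was read by eye, with and without LPS.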
compound,measurement,setting,value
NC(N)=NC(=O)CC(Nc1nc(N=C(N)N)nc(NC2CCC(NC(=O)Cn3nnc(-c4ccc(F)cc4)n3)CC2)n1)C1CC1 (centres unmarked) [MRL-494],MIC,[1],15 µg/mL
same,MIC,[2],62 µg/mL
CC1(C)S[C@@H]2[C@H](NC(=O)[C@H](N)c3ccccc3)C(=O)N2[C@H]1C(=O)O [ampicillin],MIC,[3],1 µg/mL
same,MIC,[4],> 128 µg/mL
same,MIC,[5]; ATCC700603,128 µg/mL
same,MIC,"[5]; ATCC700603, K. pneumoniae ATCC700603 (SHV-18)",> 128 µg/mL
same,IC50 at 72 h,[6],> 128 µg/mL
same,MIC,[7],64 µg/mL
same,MIC,[8],> 128 µg/mL
same,MIC,[9],> 128 µg/mL
same,MIC,[10],16 µg/mL
same,MIC,[11],128 µg/mL
same,MIC,[12],> 128 µg/mL
same,IC50 at 72 h,[13],> 128 µg/mL
same,MIC,[14],128 µg/mL
same,IC50 at 72 h,[15],> 128 µg/mL
same,MIC,[16],2 µg/mL
same,MIC,[17],> 128 µg/mL
same,MIC,[18],> 128 µg/mL
same,MIC,[19],64 µg/mL
same,MIC,[20],> 128 µg/mL
same,MIC,[21],> 128 µg/mL
same,MIC,[22],2 µg/mL
WNWSKSF,inhibition of BAM-ND activity,[23],only minimal effects
same,inhibition of BAM-ND activity,[23]; listed as linear peptide,no inhibitory activity
same,binding to BAM by ITC,[24],no binding
darobactin (peptide),Kd,[25],1.2 µM
same,dH,[25],-25 kcal/mol
polymyxin B,effect of added purified LPS on antibiotic activity (MIC),[26],antagonized polymyxin activity
